Like-named read-outs stand apart in the source and are kept apart here.
Assays:
[1] = In vitro Caco-2 cell monolayer transport, apical-to-basolateral; format: in vitro ADME, human; details: human, Caco-2
Outline: (§1)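 Caco-2 cells grown in high-glucose DMEM with 10% FBS and 1% nonessential amino acids at 37 °C, 5% CO2. Seeded at 1.0 × 10^5 cells/cm2 on 4.2 cm2 inserts. Monolayers with TEER >250 Ω cm2 were HBSS-washed and preincubated 1 h at 37 °C. Compound was loaded apically, with samples taken at 0–4 h. Analysed by UPLC–MS/MS; Papp = (dQ/dt)/(A × C0).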

[2] = system: Caco-2 cell monolayers; assay: as above; format: in vitro ADME, human; details: for Apically loaded amount retained on the apical side: Caco-2 cell transport, authors' unpublished data
Outline: as §1

[3] = format: in vivo, rat; details: for AUC(0-t) / Cmax / Tmax: male, SD, rat, plasma, po
[4] = system: Caco-2 cell monolayers; details: flavonoids glucosides; ref the previous report; cited from earlier work

SMILES: O=C(/C=C/c1ccc(O)c(O)c1)O[C@@H]1C[C@](O)(C(=O)O)C[C@@H](O)[C@H]1O [Chlorogenic acid]
- Papp A→B at 4 h [1]: 19 ± 3.35 ×10⁻⁶ cm/s
- Papp-value increased to, compared to control ([2]; with addition of 0.1% (w/v) of COS): 9800%
- AUC(0-t) ([3]; 25 mg/kg): 658 ng·h/mL
- Cmax ([3]; 25 mg/kg): 284 ± 76.8 ng/mL
- Tmax ([3]; 25 mg/kg): 13.8 min
- AUC(0-t) ([3]; 10 ml/kg): 541 ng·h/mL
- Cmax ([3]; 10 ml/kg): 236 ± 61.2 ng/mL
- Tmax ([3]; 10 ml/kg): 30 min
- AUC increased to, compared to control ([3]; with COS 25 mg/kg, rats, oral): 122%

SMILES: O=c1cc(-c2ccc(O)c(O)c2)oc2cc(O[C@@H]3O[C@H](CO)[C@@H](O)[C@H](O)[C@H]3O)cc(O)c12 [Galuteolin]
- Absorption into Caco-2 cell [4]: cannot be well absorbed
- Apically loaded amount retained on the apical side [2]: about 100%

SMILES: O=c1c(O[C@@H]2O[C@H](CO)[C@H](O)[C@H](O)[C@H]2O)c(-c2ccc(O)c(O)c2)oc2cc(O)cc(O)c12 [Hyperoside]
- Absorption into Caco-2 cell [4]: cannot be well absorbed

SMILES: O=c1cc(-c2ccc(O)c(O)c2)oc2cc(O[C@@H]3O[C@H](CO)[C@H](O)[C@H](O)[C@H]3O)cc(O)c12 [Luteolin-7-o--β-D-galactoside]
- Absorption into Caco-2 cell [4]: cannot be well absorbed

SMILES: C[C@@H]1O[C@@H](OC[C@H]2O[C@@H](Oc3c(-c4ccc(O)c(O)c4)oc4cc(O)cc(O)c4c3=O)[C@H](O)[C@@H](O)[C@@H]2O)[C@H](O)[C@H](O)[C@H]1O [Rutin]
- Absorption into Caco-2 cell [4]: cannot be well absorbed
- Apically loaded amount retained on the apical side [2]: about 100%

SMILES: O=c1c(O[C@@H]2O[C@H](CO)[C@H](O)[C@H](O)[C@H]2O)c(-c2ccc(O)c(O)c2)oc2cc(O)cc(O)c12 [hyperin]
- Apically loaded amount retained on the apical side [2]: about 100%

Source: paper PMC7119000 (Phytomedicine, 2013)
